Consider one compound from ChEMBL document CHEMBL3860061, “A Novel Parkinson's Disease Drug Candidate with Potent Anti-neuroinflammatory Effects through the Src Signaling Pathway” (J Med Chem, 2016).

Data set [1] deals with Mus musculus. Nature of the data set: Neuroprotective activity in alpha-syn A53T transgenic B6C3H mouse assessed as improvement in motor behavior at 5 to 20 mg/kg dosed once daily for 12 consecutive weeks by pole test. The class given is functional, organism-based.
The subject of data set [2] is Mus musculus. Nature of the data set: Antineuro-inflammatrory activity in alpha-syn A53T transgenic B6C3H mouse assessed as decrease in IL-1beta level in midbrain at 10 to 20 mg/kg dosed once daily for 12 consecutive weeks by ELISA. It counts as functional, organism-based. In a few lines: (§1)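 Male B6;C3H mice expressing mutant α-syn (A53T), from 4 months old, given agent (5, 10, 20 mg/kg) or L-DOPA 20 mg/kg in 0.5% CMC-Na once daily for 12 weeks. Wild-type controls received vehicle. Midbrain homogenised in non-denaturing lysis buffer with protease inhibitor; IL-1β or TNF-α measured by ELISA, n = 6, mean ± SD.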

Data set [3] deals with Mus musculus. Nature of the data set: Antineuro-inflammatrory activity in alpha-syn A53T transgenic B6C3H mouse assessed as decrease in TNF-alpha level in midbrain at 10 to 20 mg/kg dosed once daily for 12 consecutive weeks by ELISA. The class given is functional, organism-based. A digest of the protocol: as §1
For data set [4], the target named is Proto-oncogene tyrosine-protein kinase Src (Mus musculus) (UniProt P05480). Nature of the data set: Inhibition of Src signaling pathway in mouse BV2 cells assessed as suppression of LPS-induced NO release at 0.1 to 100 uM preincubated for 1 hr followed by LPS addition measured after 24 hrs relative to control by Griess assay. It counts as cell-based. Conditions: BV-2. In a few lines:
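BV-2 cells in DMEM/10% FBS, plated at 5×10^3 per well. After 24 h, treated at 100, 50, 10, 5, 1 and 0.1 µM; 1 h later LPS 300 ng/mL added. After another 24 h, nitrite in the medium measured by Griess assay.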

The target in data set [5] is Proto-oncogene tyrosine-protein kinase Src (Rattus norvegicus) (UniProt Q9WUD9). In words: Inhibition of Src in Sprague-Dawley rat primary microglia cells assessed as suppression of LPS-stimulated Akt phosphorylation at Ser-473 residue at 10 uM preincubated for 1 hr followed by LPS challenge measured after 3 hrs by Western blot analysis. A digest of the protocol: (§2)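 Primary microglia from 1-day-old Sprague-Dawley rat brains, grown to confluence 12–14 days, shaken off astroglia (>98% pure). Agent at 10 µM added 1 h before LPS 100 ng/mL. Phosphorylated Src, Akt and PTEN measured 3 h later by Western blot, n = 4.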

Data set [6] has the same target. In words: Inhibition of LPS-induced Src phosphorylation at Tyr-416 residue in Sprague-Dawley rat primary microglia cells at 10 uM preincubated for 1 hr followed by LPS stimulation measured after 3 hrs by Western blot analysis. A digest of the protocol: as §2
The subject of data set [7] is Mus musculus. Nature of the data set: Neuroprotective activity in alpha-syn A53T transgenic B6C3H mouse assessed as reversal of decline of TH-positive neuron levels in substantia nigra at 10 to 20 mg/kg dosed once daily for 12 consecutive weeks by 3,3'-diaminobenzidine staining based light microscopic analysis. The class given is functional, organism-based. In a few lines: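 Transgenic male B6;C3H A53T α-syn mice, starting at 4 months, were given drug once daily for 12 weeks in 0.5% CMC-Na. Fixed brains were sectioned at 40 µm on a freezing microtome. Substantia nigra coronal sections were immunostained for TH, visualized with DAB and peroxide, and positive neurons counted by light microscopy under blinding.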

Data set [8] concerns Mus musculus. Nature of the data set: Increase in dopamine levels in alpha-syn A53T transgenic B6C3H mouse striatum at 10 to 20 mg/kg dosed once daily for 12 consecutive weeks by HPLC analysis. The class given is functional, organism-based. In a few lines: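 α-syn A53T transgenic B6;C3H mice, dosed from 4 months of age once daily for 12 weeks with agent (5–20 mg/kg) or L-DOPA 20 mg/kg in 0.5% CMC-Na. Striatum sonicated in 0.6 N perchloric acid, phosphate/citrate/EDTA solution added, centrifuged; dopamine by HPLC, n = 8.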

In data set [9] the test system is Mus musculus. In words: Hepatotoxicity in ICR mouse at 250 to 1000 mg/kg administered through oral gavage for 14 consecutive days. The class given is toxicity, organism-based. Particulars: in vivo. A digest of the protocol:
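Mice dosed by oral gavage at 250, 500 and 1000 mg/kg for 14 consecutive days. General condition monitored throughout; liver and kidney clinical chemistry assessed.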

Data set [10] has as its system Mus musculus. Nature of the data set: Effect on ROCK1 protein expression level in midbrain of MPTP/probenecid-induced chronic C57/BL mouse Parkinson's disease model at 5 to 20 mg/kg dosed once daily for 7 weeks post 10 doses of MPTP/probenecid for 5 weeks by iTRAQ-labelled 2D-LC/MS/MS analysis. The class given is functional, organism-based.
The test system of data set [11] is Mus musculus. In words: Neuroprotective activity in MPTP/probenecid-induced chronic C57/BL mouse Parkinson's disease model assessed as improvement in motor behavior at 5 to 20 mg/kg dosed once daily for 7 weeks post 10 doses of MPTP/probenecid for 5 weeks measured after last MPTP/probenecid dose by rotarod test. The class given is functional, organism-based. In a few lines:
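Chronic MPTP/probenecid model (10 doses over 5 weeks), then agent (5–20 mg/kg) or L-DOPA 20 mg/kg daily for 7 weeks. Rotarod at 14 rpm, up to 120 s, fall latency from three trials 1 h apart. Pole test: gauze-wrapped 50 cm pole, descent scored 1–5, two trials 1 h apart after pre-training. n = 15.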

Data set [12] has as its system Mus musculus. Nature of the data set: Neuroprotective activity in MPTP-induced subacute C57/BL mouse Parkinson's disease model assessed as improvement in motor behavior at 5 to 20 mg/kg […] dosed 30 mins prior to each MPTP injection for 5 days and administered continously for 7 days post last MPTP dose by pole test. The class given is functional, organism-based. In a few lines:
(§3)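 Sub-acute MPTP model (30 mg/kg i.p. × 5 days) in male C57/BL mice. Agent (5–20 mg/kg) or L-DOPA 20 mg/kg given 30 min before each injection and for 7 days after. Rotarod at 14 rpm, up to 120 s, fall latency over three trials 1 h apart. Pole test: 50 cm pole, descent scored 1–5, two trials 1 h apart, pre-trained. n = 15.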

Data set [13] relates to Mus musculus. In words: Neuroprotective activity in MPTP-induced subacute C57/BL mouse Parkinson's disease model assessed as improvement in motor behavior at 5 to 20 mg/kg […] dosed 30 mins prior to each MPTP injection for 5 days and administered continously for 7 days post last MPTP dose by rotarod test. It counts as functional, organism-based. A digest of the protocol:
as §3

Data set [14] deals with Mus musculus. In words: Antineuro-inflammatrory activity in MPTP/probenecid-induced chronic C57/BL mouse Parkinson's disease model assessed as decrease in IL-1beta level in midbrain at 10 to 20 mg/kg dosed once daily for 7 weeks post 10 doses of MPTP/probenecid for 5 weeks measured after last MPTP/probenecid dose for 5 weeks by ELISA. It counts as functional, organism-based. In a few lines: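 Male C57/BL mice (22–25 g) received 10 doses of MPTP hydrochloride (25 mg/kg in saline, s.c.) plus probenecid (250 mg/kg in DMSO, i.p.) over 5 weeks. Only mice failing the rotarod afterwards were randomised to agent (5, 10, 20 mg/kg) or L-DOPA 20 mg/kg in 0.5% CMC-Na, once daily for 7 weeks. Midbrain lysate in non-denaturing buffer with protease inhibitor; IL-1β or TNF-α by ELISA, n = 6.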

Data set [15] deals with Proto-oncogene tyrosine-protein kinase Src (Rattus norvegicus) (UniProt Q9WUD9). Nature of the data set: Inhibition of Src in Sprague-Dawley rat primary mixed mesecephalic neuron/glial cells assessed as suppression of LPS-induced microglia activation by measuring Iba-1 expression at 10 uM preincubated for 1 hr followed by LPS challenge measured after 24 hrs.

Molecules are shown by their SMILES. The source made the active and inactive calls. The calls are words filed in the database; no cut-off is given here.

Chain of Proto-oncogene tyrosine-protein kinase Src (Rattus norvegicus) (Q9WUD9 2-536 limits assumed): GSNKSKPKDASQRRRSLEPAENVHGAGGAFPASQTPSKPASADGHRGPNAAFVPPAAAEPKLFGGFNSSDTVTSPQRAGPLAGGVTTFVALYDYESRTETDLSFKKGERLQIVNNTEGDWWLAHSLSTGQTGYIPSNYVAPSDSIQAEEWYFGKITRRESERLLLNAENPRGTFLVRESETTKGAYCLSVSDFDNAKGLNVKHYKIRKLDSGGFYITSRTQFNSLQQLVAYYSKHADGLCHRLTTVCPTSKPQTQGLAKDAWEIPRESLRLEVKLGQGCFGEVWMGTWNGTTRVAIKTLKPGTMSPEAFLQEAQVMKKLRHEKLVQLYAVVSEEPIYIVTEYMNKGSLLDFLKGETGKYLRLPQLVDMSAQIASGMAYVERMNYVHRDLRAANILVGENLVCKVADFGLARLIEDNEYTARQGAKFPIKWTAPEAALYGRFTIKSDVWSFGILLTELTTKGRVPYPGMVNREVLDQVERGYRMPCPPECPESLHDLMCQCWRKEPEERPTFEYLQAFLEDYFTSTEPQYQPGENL
Chain of Proto-oncogene tyrosine-protein kinase Src (Mus musculus) (P05480 2-535 limits assumed): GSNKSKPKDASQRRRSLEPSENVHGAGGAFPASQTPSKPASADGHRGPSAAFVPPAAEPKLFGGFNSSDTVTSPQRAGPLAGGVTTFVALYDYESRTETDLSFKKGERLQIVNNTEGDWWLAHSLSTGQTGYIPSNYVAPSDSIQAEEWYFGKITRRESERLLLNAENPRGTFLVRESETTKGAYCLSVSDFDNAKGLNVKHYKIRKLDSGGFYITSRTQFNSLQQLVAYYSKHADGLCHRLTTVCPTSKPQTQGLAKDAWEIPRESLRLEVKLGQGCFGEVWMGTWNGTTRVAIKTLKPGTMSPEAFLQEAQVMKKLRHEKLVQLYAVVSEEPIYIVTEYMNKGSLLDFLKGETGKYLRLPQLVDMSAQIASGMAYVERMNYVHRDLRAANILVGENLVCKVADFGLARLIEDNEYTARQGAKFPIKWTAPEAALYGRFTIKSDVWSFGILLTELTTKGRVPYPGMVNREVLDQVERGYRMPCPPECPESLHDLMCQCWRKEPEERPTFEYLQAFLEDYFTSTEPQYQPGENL

As for `COc1cc(OC)c(CN[C@@H](CO)C(=O)O)c(OC)c1`, the result in data set [1], in [2], in data set [3], in data set [7], in data set [8] and in data set [10] was Active. Moreover, the result in [11], in [12], in [13] and in [14] was Active. For the same compound, the inhibition result in data set [4], in data set [5], in data set [6] and in [15] was “Active” in each case. In addition, the Activity result in data set [9] is given as “Non-Toxic”.
